Calls of active or inactive are those of the source. The rule behind the calls is not given here.
Assays:
[1] = tested on: MCF7; assay: Antiproliferative activity against human MCF7 cells measured after 48 hrs under normoxic condition by MTT assay; format: functional, cell-based; conditions: MCF7, 48 h
[2] = biological target: Carbonic anhydrase 1 (Homo sapiens, UniProt P00915); assay: Inhibition of recombinant human carbonic anhydrase 1 preincubated with enzyme for 15 mins by phenol red dye based stopped flow CO2 hydrase assay
Chain of Carbonic anhydrase 1 (P00915 whole entry, the tested form may be a part): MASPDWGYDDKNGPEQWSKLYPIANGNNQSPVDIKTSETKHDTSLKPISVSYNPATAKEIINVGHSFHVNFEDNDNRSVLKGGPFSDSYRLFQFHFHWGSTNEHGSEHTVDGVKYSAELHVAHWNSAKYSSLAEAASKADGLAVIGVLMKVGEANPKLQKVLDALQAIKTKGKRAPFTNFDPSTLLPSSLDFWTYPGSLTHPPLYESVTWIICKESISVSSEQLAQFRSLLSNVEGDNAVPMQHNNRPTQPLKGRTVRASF

[3] = biological target: CDK9/cyclin T1 (Homo sapiens, UniProt P50750); assay: Inhibition of human full-length N-terminal GST/His6-tagged CDK9 (1 to 372 residues)/His6-tagged Cyclin-T1 (1 to 726 residues) expressed in sf9 cells using (YSPTSPS)2KK peptide as substrate in presence of [gamma33P]ATP
Chain of CDK9/cyclin T1 (O60563 whole entry, the tested form may be a part): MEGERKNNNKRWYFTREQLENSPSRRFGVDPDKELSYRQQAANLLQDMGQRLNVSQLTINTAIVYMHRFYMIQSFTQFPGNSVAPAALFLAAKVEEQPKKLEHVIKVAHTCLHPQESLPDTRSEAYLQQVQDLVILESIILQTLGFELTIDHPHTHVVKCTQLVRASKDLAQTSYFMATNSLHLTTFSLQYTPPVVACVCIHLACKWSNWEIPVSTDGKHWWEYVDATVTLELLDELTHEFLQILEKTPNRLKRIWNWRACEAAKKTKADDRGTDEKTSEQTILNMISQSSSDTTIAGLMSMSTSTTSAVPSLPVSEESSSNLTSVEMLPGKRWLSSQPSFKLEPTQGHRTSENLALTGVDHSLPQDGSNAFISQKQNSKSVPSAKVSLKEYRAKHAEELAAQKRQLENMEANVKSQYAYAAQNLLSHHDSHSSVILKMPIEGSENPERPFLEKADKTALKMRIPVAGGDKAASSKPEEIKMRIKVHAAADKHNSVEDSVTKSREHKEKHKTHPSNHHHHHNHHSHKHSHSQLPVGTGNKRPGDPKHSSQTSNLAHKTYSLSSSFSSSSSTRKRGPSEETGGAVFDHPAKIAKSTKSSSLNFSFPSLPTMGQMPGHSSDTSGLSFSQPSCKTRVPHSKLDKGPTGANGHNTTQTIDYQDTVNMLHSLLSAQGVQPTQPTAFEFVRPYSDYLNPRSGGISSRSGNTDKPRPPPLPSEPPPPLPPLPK
Chain of CDK9/cyclin T1 (P50750 whole entry, the tested form may be a part): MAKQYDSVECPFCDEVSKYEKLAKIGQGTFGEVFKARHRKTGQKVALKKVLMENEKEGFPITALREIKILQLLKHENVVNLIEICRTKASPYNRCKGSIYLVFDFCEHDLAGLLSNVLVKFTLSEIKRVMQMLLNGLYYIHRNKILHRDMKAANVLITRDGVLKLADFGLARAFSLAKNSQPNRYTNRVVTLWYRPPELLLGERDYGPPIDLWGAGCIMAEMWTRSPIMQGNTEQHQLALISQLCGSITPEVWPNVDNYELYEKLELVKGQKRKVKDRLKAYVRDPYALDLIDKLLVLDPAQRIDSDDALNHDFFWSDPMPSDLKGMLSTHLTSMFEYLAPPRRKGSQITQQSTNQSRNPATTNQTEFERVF

[4] = tested on: HL-60(TB); assay: Antitumor activity against human HL-60(TB) cells assessed as cell growth inhibition at 10 uM incubated for 48 hrs by sulforhodamine B assay; format: functional; conditions: read-out: GI
In short: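 Single-dose NCI-60-type screen of 57 human cancer cell lines at 10 μM under the NCI Drug Evaluation Branch protocol. Drugs exposed for 48 h; growth and viability read by sulforhodamine B assay. Data given as mean-graph percent growth of treated cells, expressed as percent growth inhibition.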

[5] = tested on: SR; assay: Antitumor activity against human SR cells assessed as cell growth inhibition at 10 uM incubated for 48 hrs by sulforhodamine B assay; format: functional; conditions: read-out: GI
In short: (§1)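 NCI one-dose screen: 57-cell-line panel exposed at 10 μM for 48 h, Drug Evaluation Branch protocol. Growth and viability read by sulforhodamine B; data given as percent growth inhibition from the mean-graph of percent growth of treated cells.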

[6] = tested on: A549; assay: Antitumor activity against human A549/ATCC cells assessed as cell growth inhibition at 10 uM incubated for 48 hrs by sulforhodamine B assay; format: functional; conditions: read-out: GI
In short: (§2)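 NCI Drug Evaluation Branch protocol: primary single-dose screen at 10 μM across a 57-line human cancer panel. Drug exposure is 48 h. Cell growth and viability are read by sulforhodamine B assay. Data are given as a mean graph of percent growth of treated cells and reported as percentage growth inhibition (GI%).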

[7] = tested on: EKVX; assay: Antitumor activity against human EKVX cells assessed as cell growth inhibition at 10 uM incubated for 48 hrs by sulforhodamine B assay; format: functional; conditions: read-out: GI; in short: as §2
[8] = tested on: NCI-H23; assay: Antitumor activity against human NCI-H23 cells assessed as cell growth inhibition at 10 uM incubated for 48 hrs by sulforhodamine B assay; format: functional; conditions: read-out: GI; in short: as §2
[9] = tested on: HCC 2998; assay: Antitumor activity against human HCC2998 cells assessed as cell growth inhibition at 10 uM incubated for 48 hrs by sulforhodamine B assay; format: functional; conditions: read-out: GI; in short: as §2
[10] = tested on: HT-29; assay: Antitumor activity against human HT-29 cells assessed as cell growth inhibition at 10 uM incubated for 48 hrs by sulforhodamine B assay; format: functional; conditions: read-out: GI; in short: as §2
[11] = tested on: SW-620; assay: Antitumor activity against human SW620 cells assessed as cell growth inhibition at 10 uM incubated for 48 hrs by sulforhodamine B assay; format: functional; conditions: read-out: GI; in short: as §1
[12] = tested on: SF-295; assay: Antitumor activity against human SF295 cells assessed as cell growth inhibition at 10 uM incubated for 48 hrs by sulforhodamine B assay; format: functional; conditions: read-out: GI; in short: as §2
[13] = tested on: SNB-19; assay: Antitumor activity against human SNB-19 cells assessed as cell growth inhibition at 10 uM incubated for 48 hrs by sulforhodamine B assay; format: functional; conditions: read-out: GI; in short: as §2
[14] = tested on: M14; assay: Antitumor activity against human M14 cells assessed as cell growth inhibition at 10 uM incubated for 48 hrs by sulforhodamine B assay; format: functional; conditions: read-out: GI; in short: as §2
[15] = tested on: MDA-MB-435; assay: Antitumor activity against human MDA-MB-435 cells assessed as cell growth inhibition at 10 uM incubated for 48 hrs by sulforhodamine B assay; format: functional; conditions: read-out: GI; in short: as §2
[16] = tested on: SK-MEL-28; assay: Antitumor activity against human SK-MEL-28 cells assessed as cell growth inhibition at 10 uM incubated for 48 hrs by sulforhodamine B assay; format: functional; conditions: read-out: GI; in short: as §2
[17] = tested on: UACC-62; assay: Antitumor activity against human UACC-62 cells assessed as cell growth inhibition at 10 uM incubated for 48 hrs by sulforhodamine B assay; format: functional; conditions: read-out: GI; in short: as §1
[18] = tested on: OVCAR-4; assay: Antitumor activity against human OVCAR-4 cells assessed as cell growth inhibition at 10 uM incubated for 48 hrs by sulforhodamine B assay; format: functional; conditions: read-out: GI; in short: as §2
[19] = tested on: OVCAR-5; assay: Antitumor activity against human OVCAR-5 cells assessed as cell growth inhibition at 10 uM incubated for 48 hrs by sulforhodamine B assay; format: functional; conditions: read-out: GI; in short: as §2
[20] = tested on: 786-0; assay: Antitumor activity against human 786-0 cells assessed as cell growth inhibition at 10 uM incubated for 48 hrs by sulforhodamine B assay; format: functional; conditions: read-out: GI; in short: as §2
[21] = tested on: A498; assay: Antitumor activity against human A498 cells assessed as cell growth inhibition at 10 uM incubated for 48 hrs by sulforhodamine B assay; format: functional; conditions: read-out: GI; in short: as §2
[22] = tested on: ACHN; assay: Antitumor activity against human ACHN cells assessed as cell growth inhibition at 10 uM incubated for 48 hrs by sulforhodamine B assay; format: functional; conditions: read-out: GI; in short: as §2
[23] = tested on: PC-3; assay: Antitumor activity against human PC-3 cells assessed as cell growth inhibition at 10 uM incubated for 48 hrs by sulforhodamine B assay; format: functional; conditions: read-out: GI; in short: as §2
[24] = tested on: TK-10; assay: Antitumor activity against human TK-10 cells assessed as cell growth inhibition at 10 uM incubated for 48 hrs by sulforhodamine B assay; format: functional; conditions: read-out: GI; in short: as §1
[25] = tested on: MCF7; assay: Antiproliferative activity against human MCF7 cells measured after 48 hrs under CoCl2-induced hypoxic condition by MTT assay; format: functional, cell-based; conditions: MCF7, 48 h
[26] = tested on: MDA-MB-468; assay: Antiproliferative activity against human MDA-MB-468 cells measured after 48 hrs under normoxic condition by MTT assay; format: functional, cell-based; conditions: MDA-MB-468, 48 h
[27] = tested on: MDA-MB-468; assay: Antiproliferative activity against human MDA-MB-468 cells measured after 48 hrs under CoCl2-induced hypoxic condition by MTT assay; format: functional, cell-based; conditions: MDA-MB-468, 48 h
[28] = tested on: COLO 205; assay: Antitumor activity against human COLO205 cells assessed as cell growth inhibition at 10 uM incubated for 48 hrs by sulforhodamine B assay; format: functional; conditions: read-out: GI; in short: as §2
[29] = tested on: HCT-15; assay: Antitumor activity against human HCT15 cells assessed as cell growth inhibition at 10 uM incubated for 48 hrs by sulforhodamine B assay; format: functional; conditions: read-out: GI; in short: as §2
[30] = tested on: UACC-257; assay: Antitumor activity against human UACC-257 cells assessed as cell growth inhibition at 10 uM incubated for 48 hrs by sulforhodamine B assay; format: functional; conditions: read-out: GI; in short: as §1
[31] = tested on: SK-OV-3; assay: Antitumor activity against human SK-OV-3 cells assessed as cell growth inhibition at 10 uM incubated for 48 hrs by sulforhodamine B assay; format: functional; conditions: read-out: GI; in short: as §2
[32] = tested on: MCF7; assay: Induction of cell cycle arrest in human MCF7 cells assessed as accumulation at G2/M phase at IC50 concentration incubated for 24 hrs by PI/RNase staining based flow cytometric analysis; format: functional
In short: (§3)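 Cells were washed in ice-cold PBS, fixed in ice-cold 70% ethanol, treated with 100 µg/mL RNase and stained with 40 µg/mL PI. DNA content was read by flow cytometry, with sub-G1 compared against control.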

[33] = tested on: MCF7; assay: Induction of cell cycle arrest in human MCF7 cells assessed as fold increase in apoptotic cells at sub-G1 phase at IC50 concentration incubated for 24 hrs by PI/RNase staining based flow cytometric analysis relative to control; format: functional; in short: as §3
[34] = tested on: MCF7; assay: Induction of apoptosis in human MCF7 cells assessed as early apoptotic cells by Annexin V-FITC/propidium iodide staining based flow cytometric analysis (reference value: 0.47 %); format: functional
[35] = tested on: MCF7; assay: Induction of apoptosis in human MCF7 cells assessed as late apoptotic cells by Annexin V-FITC/propidium iodide staining based flow cytometric analysis (reference value: 0.29 %); format: functional
[36] = tested on: MCF7; assay: Induction of apoptosis in human MCF7 cells assessed as necrotic cells by Annexin V-FITC/propidium iodide staining based flow cytometric analysis (reference value: 1.3 %); format: functional

Row | Compound | IC50 [1] [µM] | Ki [2] [µM] | IC50 [3] [µM] | inhibition of growth at 10 µM [4] [%] | inhibition of growth at 10 µM [5] [%] | inhibition of growth at 10 µM [6] [%] | inhibition of growth at 10 µM [7] [%] | inhibition of growth at 10 µM [8] [%] | inhibition of growth at 10 µM [9] [%] | inhibition of growth at 10 µM [10] [%] | inhibition of growth at 10 µM [11] [%] | inhibition of growth at 10 µM [12] [%] | inhibition of growth at 10 µM [13] [%] | inhibition of growth at 10 µM [14] [%] | inhibition of growth at 10 µM [15] [%] | inhibition of growth at 10 µM [16] [%] | inhibition of growth at 10 µM [23] [%] | IC50 [25] [µM] | IC50 [26] [µM] | IC50 [27] [µM] | also measured
1 | N#Cc1c(-c2ccc(Br)cc2)nc2c(/N=N/c3ccc(S(N)(=O)=O)cc3)c(N)nn2c1N | 4.77 | 4.16 | > 12.5 | 62 | 59 | 32 | 29 | 36 | 38 | 57 | 56 | 38 | 38 | 59 | 44 | 37 | 62 | 7.56 | 6.81 | 10 | inhibition of growth at 10 µM [17]: 28%; inhibition of growth at 10 µM [18]: 39%; inhibition of growth at 10 µM [19]: 28%; inhibition of growth at 10 µM [20]: 30%; inhibition of growth at 10 µM [21]: 35%; inhibition of growth at 10 µM [22]: 29%; inhibition of growth at 10 µM [24]: 27%
2 | Cc1ccc(-c2nc3c(/N=N/c4ccc(S(N)(=O)=O)cc4)c(N)nn3c(N)c2C#N)cc1 | 6.8 | 3.53 | > 12.5 | 97 | 71 | 37 | 30 | 56 | 48 | 64 | 83 | 51 | 42 | 54 | 48 | 47 | 68 | 15.1 | 1.37 | 3.03 | inhibition of growth at 10 µM [28]: 86%; inhibition of growth at 10 µM [29]: 18%; inhibition of growth at 10 µM [30]: 28%; inhibition of growth at 10 µM [17]: 47%; inhibition of growth at 10 µM [18]: 48%; inhibition of growth at 10 µM [19]: 21%; inhibition of growth at 10 µM [31]: 36%; inhibition of growth at 10 µM [20]: 35%; inhibition of growth at 10 µM [21]: 41%; inhibition of growth at 10 µM [22]: 100%; inhibition of growth at 10 µM [24]: 34%
3 | N#Cc1c(-c2ccc(F)cc2)nc2c(/N=N/c3ccc(S(N)(=O)=O)cc3)c(N)nn2c1N | 2.96 | 2.44 | > 12.5 |  |  |  |  |  |  |  |  |  |  |  |  |  | 29 | 7.73 | 5.38 | 11.3 | Activity [32]: Active; fold change (FC) [33]: 11; Activity [34]: 6.58%; Activity [35]: 10.89%; Activity [36]: 1.75%

— ChEMBL document CHEMBL4680175, “Sulfonamide-based ring-fused analogues for CAN508 as novel carbonic anhydrase inhibitors endowed with antitumor activity: Design, synthesis, and in vitro biological evaluation” (Eur J Med Chem, 2020)
